Experimental data: PMC6396188 (ACS Central Science, 2019)
Where no end group is shown, it is not given here. ROX = carboxy-X-rhodamine

Experiments:
IL-1α = assay: On-bead binding specificity test; set-up: species or system human; conditions: 50 nM ROX-IL-1α, PEGA beads, Figure 4B
IL-1β [1] = biological target: T1, IL-1β (Homo sapiens, UniProt P01584); assay: On-bead binding assay by fluorescence microscopy; conditions: on PEGA beads, 50 nM ROX-IL-1β
In short: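 Human IL-1β came from a codon-optimised gene with an N-terminal His-tag, expressed in E. coli BL21(DE3) and purified by Ni-NTA then size exclusion in PBS. It was labelled with 3 equiv ROX-NHS for 1 h at room temperature, excess dye removed on G-25 gel filtration, and quantified by 660 nm protein assay. Acetylated beads without β-body served as negative control. ROX read at 560/14 nm excitation and 605/52 nm emission.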

IL-6 = assay: Sandwich assay for IL-6; type: binding, human; conditions: capture 6 / ROX-labeled 7, with 0.05–0.1 M urea, 20 nM IL-6
[2] = Unspecific interaction between capture and detection β-body; type: binding
In short: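 Capture β-body was covalently linked to PEGA1900 beads and mixed in solution with purified ROX-labelled detection β-body, with no target protein added. For the IL-1β pair, incubation was in deionised water in glass vials for 3 h. Beads were then imaged by wide-field fluorescence microscopy for ROX at 560/14 nm excitation and 605/52 nm emission.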

IL-1β [3] = biological target: T1, IL-1β; assay: Sandwich assay for IL-1β; type: binding; conditions: capture 10 with detection ROX-2, 50 nM IL-1β, deionized water
IL-1β [4] = biological target: T1, IL-1β; assay: On-bead microplate equilibrium binding assay, IL-1β
In short: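 Human IL-1β, N-terminal His-tag, expressed in E. coli BL21(DE3), purified by Ni-NTA and size exclusion. Labelled with 3 equiv ROX-NHS for 1 h at room temperature, free dye removed on G-25. Three compound-bearing PEGA beads per well, in triplicate. Two-fold dilutions from 10 μM in 5 mM phosphate buffer, overnight incubation. ROX fluorescence imaged at 2 ms exposure. Kd from one-site nonlinear fit.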

GFP [5] = biological target: T2, GFP (Aequorea victoria, UniProt P42212, F64L/H231L/S65T); assay: Affinity purification of GFP from cell lysate on PEGA-β-body column, SDS-PAGE; conditions: packed PEGA column, washed with water, eluted with PBS
In short: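 GFP from Aequorea victoria, with an N-terminal His-tag, was expressed in E. coli BL21(DE3) from a pET plasmid. Culture was in LB with 100 μg/mL ampicillin at 37 °C to mid-exponential phase, then induced with 1 mM IPTG for 18 h at 20 °C. Cells were lysed in 50 mM Tris, 0.5 M NaCl, pH 8.0 with lysozyme and sonication, then clarified. SDS-PAGE gels were Coomassie-stained.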

GFP [6] = biological target: T2, GFP; assay: On-bead microplate equilibrium binding assay, GFP
In short: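 Three equal-sized PEGA beads bearing the test compound per well, in triplicate. Purified His-tagged GFP in Milli-Q water, two-fold serial dilutions from 20 μM. Incubated overnight at room temperature to equilibrium. Per-bead fluorescence quantified by microscopy (1 ms exposure, GFP filter set). Kd from a one-site specific binding nonlinear regression fit; points average 3–6 measurements.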

GFP [7] = biological target: T2, GFP; assay: Binding of GFP from E. coli cell lysate to β-body beads; conditions: beads with lysed E. coli cells expressing GFP
In short: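 PEGA beads carrying the test compound incubated with lysed E. coli cells expressing GFP. Bead-bound GFP imaged by wide-field fluorescence microscopy (ex 482/18 nm, em 520/28 nm). For capture, beads washed with water, bound GFP eluted with PBS, and the eluate analysed by SDS-PAGE alongside the whole-cell lysate.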

GFP [8] = biological target: T2, GFP; assay: On-bead binding assay by fluorescence microscopy; conditions: on PEGA beads, 50 nM GFP
In short: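 Recombinant N-terminally His-tagged GFP expressed in E. coli BL21(DE3), purified by Ni-NTA then size exclusion in PBS pH 7.4. Concentration from A490 (ε 55 000 M–1 cm–1). PEGA beads bearing the test compound placed in microplate wells with 50 nM GFP. N-acetylated beads served as negative control. Bead fluorescence imaged by microscopy (ex 482/18 nm, em 520/28 nm).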

IL-2 = assay: Sandwich assay for IL-2; type: binding, human; conditions: for detection of IL-2 in sandwich assay: capture bead-4 plus detection ROX-5, 50 nM IL-2, deionized water; for bead fluorescence in sandwich assay before protein addition: capture bead-4 plus detection ROX-5, deionized water, no IL-2
[9] = biological target: human recombinant IL-2 (ProSpec) (human, UniProt P60568 21-153); assay: on-bead fluorescence microscopy
Chain of human recombinant IL-2 (ProSpec) (P60568 21-153): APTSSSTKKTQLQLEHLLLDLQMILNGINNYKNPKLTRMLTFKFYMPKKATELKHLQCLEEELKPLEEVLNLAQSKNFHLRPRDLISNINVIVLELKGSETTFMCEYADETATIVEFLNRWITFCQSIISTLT

ETDTYTETYPGRTITWTITDG [β-body 2]
binding of ROX-labeled IL-1α to β-body beads (specificity) (IL-1α): no interaction
binding of ROX-labeled IL-1β to β-body beads (IL-1β [1]): binding was observed

ROX-TMTDTDTYPGFTDTLTHAG [ROX-7]
fluorescence from beads with IL-6 added (IL-6): remained strongly fluorescent
unspecific interaction between capture and detection peptide at surface of beads ([2]; capture 6 / ROX-labeled 7 (IL-6 pair), no urea): some unspecific interaction

ROX-ETDTYTETYPGYTSTWTITDG [ROX-2]
detection of IL-1β in sandwich assay (IL-1β [3]): enabled us to also detect IL-1β in nanomolar concentrations
unspecific binding of detection peptide to capture peptide ([2]; ROX-labeled 2 / capture 3 (IL-1β pair)): could not be prevented without affecting at the same time the binding of IL-1β

TWTETYTWTEPGDTQTLTITNTG [β-body 3]
Kd (IL-1β [4]): 610 ± 50 nM

TETKTVTITRPKMTWTFTHTVTG [β-body 1]
purification of GFP from cell lysate (GFP [5]): a significant up-concentration of GFP was achieved with removal of the majority of other proteins in the cell lysate
Kd (GFP [6]): 184 ± 28.6 nM
binding of GFP from cell lysate (GFP [7]): binding was observed
transfer of fluorescence from lysate to beads (GFP [7]): quantitatively transferred from the lysate to the beads
binding of GFP to β-body beads (GFP [8]): binding was observed

NTVTNTMTRPGVTETVTQTDG [β-body 4]
detection of IL-2 in sandwich assay (IL-2): fluorescent beads were then observed exclusively after addition of 50 nM of IL-2
bead fluorescence in sandwich assay before protein addition (IL-2): no observation of fluorescence on the beads

ROX-TRTLTYTEPGITQTKTEAG [ROX-5]
detection of IL-2 in sandwich assay (IL-2): fluorescent beads were then observed exclusively after addition of 50 nM of IL-2
bead fluorescence in sandwich assay before protein addition (IL-2): no observation of fluorescence on the beads

{ROX}-TRTLTYTEPGITQTKTEAG (designed binder) [ROX-labeled β-body 5]
binding result [9]: binds
